ChEMBL document CHEMBL2146381, “Structure-activity relationship (SAR) study of ethyl 2-amino-6-(3,5-dimethoxyphenyl)-4-(2-ethoxy-2-oxoethyl)-4H-chromene-3-carboxylate (CXL017) and the potential of the lead against multidrug resistance in cancer treatment” (J Med Chem, 2012)

Experiments:
HL-60 [1] = assay: Cytotoxicity against human HL60 cells assessed as cell viability after 48 hrs by celltiter-blue assay; assay type: functional, cell-based; conditions: HL-60, 48 h
Summary of the method: (§1)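 Tumour cell growth inhibition was measured in vitro, following the lab's established procedure. IC50 values are the mean of at least two independent experiments, each run in triplicate.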

CCRF-CEM [2] = assay: Ratio of IC50 for human CCRF-CEM/VLB100 cells IC50 for human CCRF-CEM cells; assay type: functional
Summary of the method: (§2)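 Each resistant subline and its matched parental line were tested in the same growth-inhibition assay, with IC50 taken as the mean of at least two independent experiments in triplicate. The MDR/parental IC50 ratio is reported as relative sensitivity: above 1 means resistance, below 1 means collateral sensitivity. Parental lines came from different sources for each resistant pair.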

K562 [3] = assay: Ratio of IC50 for human K562/HHT300 cells to IC50 for human K562 cells; assay type: functional; summary of the method: as §2
HL-60 [4] = assay: Ratio of IC50 for human HL60/ADR cells to IC50 for human HL60 cells; assay type: functional; summary of the method: as §2
CCRF-CEM [5] = assay: Cytotoxicity against human CCRF-CEM cells assessed as cell viability after 48 hrs by celltiter-blue assay; assay type: functional, cell-based; summary of the method: as §1
K562 [6] = assay: Ratio of IC50 for doxorubicin-resistant human K562 cells to IC50 for human K562 cells; assay type: functional; summary of the method: as §2
HL-60 [7] = assay: Ratio of IC50 for doxorubicin-resistant human HL60 cells to IC50 for human HL60 cells; assay type: functional; summary of the method: as §2
HL-60 [8] = assay: Ratio of IC50 for daunorubicin-resistant human HL60 cells to IC50 for human HL60 cells; assay type: functional; summary of the method: as §2
HL-60 [9] = assay: Ratio of IC50 for human HL60/MX2 cells to IC50 for human HL60 cells; assay type: functional; summary of the method: as §2
CCRF-CEM [10] = assay: Ratio of IC50 for human CCRF-CEM/C2 cells IC50 for human CCRF-CEM cells; assay type: functional; summary of the method: as §2
K562 [11] = assay: Cytotoxicity against human K562 cells assessed as cell viability after 48 hrs by celltiter-blue assay; assay type: functional, cell-based; conditions: K562, 48 h; summary of the method: as §1
CCRF-CEM [12] = assay: Ratio of IC50 for human CCRF-CEM/VM-1-5 cells IC50 for human CCRF-CEM cells; assay type: functional; summary of the method: as §2

Question: For `CCOC(=O)CC1C(C(=O)OCC)=C(N)Oc2ccc(-c3ccncc3)cc21` (racemic), which IC50 (HL-60 [1]) is on record?
Answer: 10.2 µM

Question: How did the IC50 (HL-60 [1]) turn out when `COc1cc(OC)cc(-c2ccc3c(c2)C(CC(=O)OCC2CO2)C(C(=O)OCC2CO2)=C(N)O3)c1` (racemic) was run?
Answer: > 80 µM

Question: With `C/C=C(/C)C(=O)O[C@H]1C(C)=C2[C@H]([C@@H]1OC(=O)CCCCCCC)[C@@](C)(OC(C)=O)C[C@H](OC(=O)CCC)[C@@]1(O)[C@H]2OC(=O)[C@@]1(C)O` [THAPSIGARGIN] as the molecule, how does the “Ratio IC50” value (CCRF-CEM [2]) read?
Answer: 7.7

Question: What about the “Ratio IC50” value (K562 [3]) of the same molecule?
Answer: >10

Question: And the “Ratio IC50” value (HL-60 [4])?
Answer: 1

Question: And the IC50 (CCRF-CEM [5])?
Answer: 270 nM

Question: And the “Ratio IC50” value (K562 [6])?
Answer: 4.2

Question: What about the “Ratio IC50” value (HL-60 [7]) of the same molecule?
Answer: >50

Question: What about the IC50 (HL-60 [1]) of the same molecule?
Answer: 0.007 µM

Question: And the “Ratio IC50” value (HL-60 [8])?
Answer: >50

Question: And the “Ratio IC50” value (HL-60 [9])?
Answer: 0.02

Question: And the “Ratio IC50” value (CCRF-CEM [10])?
Answer: 1.45

Question: And the IC50 (K562 [11])?
Answer: 170 nM

Question: What about the “Ratio IC50” value (CCRF-CEM [12]) of the same molecule?
Answer: 1

Question: What does the source list for `CN(C)CC[C@H](CSc1ccccc1)Nc1ccc(S(=O)(=O)NC(=O)c2ccc(N3CCN(Cc4ccccc4-c4ccc(Cl)cc4)CC3)cc2)cc1[N+](=O)[O-]` [ABT 737]?
Answer: Ratio IC50 (CCRF-CEM [2]): 0.3; Ratio IC50 (K562 [3]): 2.3; Ratio IC50 (HL-60 [4]): 4.5; IC50 (CCRF-CEM [5]): 740 nM; Ratio IC50 (K562 [6]): 2.7; Ratio IC50 (HL-60 [7]): 19.7; IC50 (HL-60 [1]): 0.76 µM; Ratio IC50 (HL-60 [8]): 4.9; Ratio IC50 (HL-60 [9]): 1.5; Ratio IC50 (CCRF-CEM [10]): 0.2; IC50 (K562 [11]): 34700 nM; Ratio IC50 (CCRF-CEM [12]): 2.2

Question: What does the source list for `COc1cc([C@@H]2c3cc4c(cc3[C@@H](O[C@@H]3O[C@@H]5CO[C@@H](C)O[C@H]5[C@H](O)[C@H]3O)[C@H]3COC(=O)[C@H]23)OCO4)cc(OC)c1O` [ETOPOSIDE]?
Answer: Ratio IC50 (CCRF-CEM [2]): 8.6; Ratio IC50 (K562 [3]): >1000; Ratio IC50 (HL-60 [4]): >10; IC50 (CCRF-CEM [5]): 240 nM; Ratio IC50 (K562 [6]): >15; Ratio IC50 (HL-60 [7]): >200; IC50 (HL-60 [1]): 0.11 µM; Ratio IC50 (HL-60 [8]): >50; Ratio IC50 (HL-60 [9]): 9; Ratio IC50 (CCRF-CEM [10]): 2.5; IC50 (K562 [11]): 2300 nM; Ratio IC50 (CCRF-CEM [12]): >50

Question: Which IC50 (HL-60 [1]) does the source give for `CCOC(=O)CC1C(C(=O)OCC)=C(N)Oc2ccc(-c3ccc(F)cc3)cc21` (racemic) here?
Answer: 72.1 µM

Question: With `COc1cccc2c1C(=O)c1c(O)c3c(c(O)c1C2=O)C[C@@](O)(C(=O)CO)C[C@@H]3O[C@H]1C[C@H](N)[C@H](O)[C@H](C)O1` [DOXORUBICIN] as the molecule, how does the “Ratio IC50” value (K562 [3]) read?
Answer: >20

Question: And the “Ratio IC50” value (HL-60 [4])?
Answer: >15

Question: What about the IC50 (CCRF-CEM [5]) of the same molecule?
Answer: 110 nM

Question: What about the “Ratio IC50” value (K562 [6]) of the same molecule?
Answer: >10

Question: What about the “Ratio IC50” value (HL-60 [7]) of the same molecule?
Answer: >100

Question: And the IC50 (HL-60 [1])?
Answer: 0.04 µM

Question: And the “Ratio IC50” value (HL-60 [8])?
Answer: >50

Question: And the “Ratio IC50” value (HL-60 [9])?
Answer: 5.3

Question: And the “Ratio IC50” value (CCRF-CEM [10])?
Answer: 6.7

Question: And the IC50 (K562 [11])?
Answer: 440 nM

Question: And the “Ratio IC50” value (CCRF-CEM [12])?
Answer: >15

Question: For `CCOC(=O)CC1C(C(=O)OCC)=C(N)Oc2ccc(-c3ccc(F)cc3F)cc21` (racemic), which IC50 (HL-60 [1]) is on record?
Answer: 76.6 µM

Question: With `C#CCOC(=O)CC1C(C(=O)OCC#C)=C(N)Oc2ccc(-c3ccc(NCC)cc3)cc21` (racemic) as the molecule, how does the IC50 (HL-60 [1]) read?
Answer: 7.27 µM

Question: For `CCOC(=O)CC1C(C(=O)OCC)=C(N)Oc2ccc(-c3ccco3)cc21` (racemic), which IC50 (HL-60 [1]) is on record?
Answer: > 80 µM

Question: For `CCOC(=O)CC1C(C(=O)OCC)=C(N)Oc2ccc(-c3cccc(N)c3)cc21` (racemic), which IC50 (HL-60 [1]) is on record?
Answer: 20.2 µM

Question: How did the IC50 (HL-60 [1]) turn out when `C#CCOC(=O)CC1C(C(=O)OCC#C)=C(N)Oc2ccc(-c3cccc(N(C)C)c3)cc21` (racemic) was run?
Answer: 12 µM

Question: How did the IC50 (HL-60 [1]) turn out when `CCOC(=O)CC1C(C(=O)OCC)=C(N)Oc2ccc(-c3cccc(NC)c3)cc21` (racemic) was run?
Answer: 7.45 µM

Question: With `C#CCOC(=O)CC1C(C(=O)OCC#C)=C(N)Oc2ccc(-c3ccc(NC)cc3)cc21` (racemic) as the molecule, how does the IC50 (HL-60 [1]) read?
Answer: 2.45 µM

Question: `CCOC(=O)CC1C(C#N)=C(N)Oc2ccc(-c3cc(OC)cc(OC)c3)cc21` (racemic) was tested. Which IC50 (HL-60 [1]) did it give?
Answer: 19.6 µM

Question: `C#CCOC(=O)CC1C(C(=O)OCC)=C(N)Oc2ccc(-c3cccc(NCC)c3)cc21` (racemic) was tested. Which IC50 (HL-60 [1]) did it give?
Answer: 17.2 µM

Question: Which IC50 (HL-60 [1]) does the source give for `COC(=O)CC1C(C(=O)OC)=C(N)Oc2ccc(-c3cc(OC)cc(OC)c3)cc21` (racemic) here?
Answer: 2.42 µM

Question: How did the “Ratio IC50” value (CCRF-CEM [2]) turn out when `O=C1c2c(O)ccc(O)c2C(=O)c2c(NCCNCCO)ccc(NCCNCCO)c21` [MITOXANTRONE] was run?
Answer: 2.3

Question: And the “Ratio IC50” value (K562 [3])?
Answer: >10

Question: What about the “Ratio IC50” value (HL-60 [4]) of the same molecule?
Answer: 2.4

Question: And the IC50 (CCRF-CEM [5])?
Answer: 36 nM

Question: And the “Ratio IC50” value (K562 [6])?
Answer: 5.1

Question: What about the “Ratio IC50” value (HL-60 [7]) of the same molecule?
Answer: >20

Question: And the IC50 (HL-60 [1])?
Answer: 0.016 µM

Question: What about the “Ratio IC50” value (HL-60 [8]) of the same molecule?
Answer: >10

Question: What about the “Ratio IC50” value (HL-60 [9]) of the same molecule?
Answer: >20

Question: What about the “Ratio IC50” value (CCRF-CEM [10]) of the same molecule?
Answer: 3

Question: And the IC50 (K562 [11])?
Answer: 510 nM

Question: And the “Ratio IC50” value (CCRF-CEM [12])?
Answer: >30

Question: How did the IC50 (HL-60 [1]) turn out when `C#CCOC(=O)CC1C(C(=O)OCC#C)=C(N)Oc2ccc(-c3cccc(-n4cnnn4)c3)cc21` (racemic) was run?
Answer: 1.62 µM

Question: For `CCOC(=O)CC1C(C(=O)OCC)=C(N)Oc2ccc(-c3cccc(C(N)=O)c3)cc21` (racemic), which IC50 (HL-60 [1]) is on record?
Answer: 5.4 µM

Question: For `C#CCOC(=O)CC1C(C(=O)OCC)=C(N)Oc2ccc(-c3cccc(NC)c3)cc21` (racemic), which IC50 (HL-60 [1]) is on record?
Answer: 7.13 µM

Question: `C#CCOC(=O)CC1C(C(=O)OCC#C)=C(N)Oc2ccc(-c3cccc(NC(=O)CCl)c3)cc21` (racemic) was tested. Which IC50 (HL-60 [1]) did it give?
Answer: 5.3 µM

Question: `C#CCOC(=O)CC1C(C(=O)OCC#C)=C(N)Oc2ccc(-c3cccc(NCC)c3)cc21` (racemic) was tested. Which IC50 (HL-60 [1]) did it give?
Answer: 1.86 µM
